The term pA2 denotes the negative logarithm of the molar antagonist concentration that doubles the agonist concentration needed for the same response. Lower therefore signals a weaker antagonist.

The structures appear in SMILES notation. Numbered stars: 1 amine (or outer) side, 2 acyl side, 3 side chain; on linkers, the order of the positions; unused ones are H or OH. Square brackets hold non-standard residues; d marks the D form. Peptide text beside a SMILES is read from it. X2 = O=C([C@H]1C[S+]([O-])CN1[*:1])[*:2]; Thz(5,5-Me2) = CC1(C)SCN[C@@H]1C(=O)O; Pen = CC(C)(S)[C@H](N)C(=O)O; NMeA = CN[C@@H](C)C(=O)O; Ac5c = NC1(C(=O)O)CCCC1; Aib = CC(C)(N)C(=O)O; Sar = CNCC(=O)O

In assay [1] the target is T1, Angiotensin II receptor (Rattus norvegicus, UniProt P29089+P25095+P35351).
T1 sequence (P29089 whole entry): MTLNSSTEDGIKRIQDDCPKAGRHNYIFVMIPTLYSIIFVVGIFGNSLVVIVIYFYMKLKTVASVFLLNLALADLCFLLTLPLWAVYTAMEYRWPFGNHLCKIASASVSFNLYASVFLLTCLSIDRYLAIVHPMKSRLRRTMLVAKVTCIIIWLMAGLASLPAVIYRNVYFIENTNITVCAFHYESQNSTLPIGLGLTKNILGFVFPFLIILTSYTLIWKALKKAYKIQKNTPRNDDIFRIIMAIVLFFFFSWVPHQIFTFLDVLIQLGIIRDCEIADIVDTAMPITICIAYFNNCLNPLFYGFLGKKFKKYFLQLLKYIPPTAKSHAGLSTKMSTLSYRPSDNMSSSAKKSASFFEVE
T1 sequence (P25095 whole entry): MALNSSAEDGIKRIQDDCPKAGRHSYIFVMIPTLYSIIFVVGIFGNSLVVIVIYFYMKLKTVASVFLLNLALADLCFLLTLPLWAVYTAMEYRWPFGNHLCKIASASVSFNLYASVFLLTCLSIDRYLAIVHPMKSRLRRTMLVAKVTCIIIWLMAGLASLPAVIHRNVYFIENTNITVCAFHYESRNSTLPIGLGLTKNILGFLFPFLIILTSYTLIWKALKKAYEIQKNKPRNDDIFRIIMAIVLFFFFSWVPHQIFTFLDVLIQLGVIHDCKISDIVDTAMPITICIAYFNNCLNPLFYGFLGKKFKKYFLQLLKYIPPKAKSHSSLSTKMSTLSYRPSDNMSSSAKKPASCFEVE
T1 sequence (P35351 whole entry): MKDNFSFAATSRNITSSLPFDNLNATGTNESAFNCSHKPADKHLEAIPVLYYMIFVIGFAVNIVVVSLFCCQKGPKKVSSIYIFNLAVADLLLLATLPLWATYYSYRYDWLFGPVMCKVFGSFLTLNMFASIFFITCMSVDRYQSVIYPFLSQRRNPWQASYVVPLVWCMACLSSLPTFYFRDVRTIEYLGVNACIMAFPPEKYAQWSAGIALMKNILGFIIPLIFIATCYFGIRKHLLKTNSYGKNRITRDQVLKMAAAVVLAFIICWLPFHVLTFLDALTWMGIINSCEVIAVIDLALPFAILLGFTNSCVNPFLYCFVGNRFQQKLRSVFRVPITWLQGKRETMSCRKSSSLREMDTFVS
The assay is described as follows: In vitro antagonist activity (ANG II like) expressed as percent activity relative to ANG II in rabbit aorta strip assay. Format: functional, tissue-based.

Assay [2] concerns the target T2, Angiotensin II receptor (Rattus norvegicus) (UniProt P29089+P25095+P35351). The experiment in a line: In vitro agonist activity relative to angiotensin II measured in rabbit aorta strip assay. Format: functional, tissue-based.
Assay [3] has as its target T2, Angiotensin II receptor (Rattus norvegicus). The experiment in a line: In vivo antagonist activity (ANG II like) expressed by blood pressure increase (mHg) produced by […] iv injection of compound in rats. It counts as functional, organism-based. In a few lines:
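Rat blood pressure assay after Regoli et al.; residual ANG II-like activity read as mmHg rise in blood pressure following a one microgram intravenous bolus of compound; n = 5.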

Compound `CC[C@H](C)[C@H](NC(=O)[C@@H]1CCCN1C(=O)[C@H](Cc1c[nH]cn1)NC(=O)C1(NC(=O)[C@H](Cc2ccc(O)cc2)NC(=O)[C@@H](NC(=O)[C@H](CCCN=C(N)N)NC(=O)CNC)C(C)C)CCCC1)C(=O)O` (H-[Sar]RVY[Ac5c]HPI-OH) showed a pA2 in assay [1] of 8.3. For the same compound, the Activity in assay [2] worked out at 0%. The compound also showed an ID50 (ng min-1 rat-1) in assay [3] of 10.

For `CC[C@H](C)[C@H](NC(=O)[C@H](Cc1ccc(O)cc1)NC(=O)[C@H](C)NC(=O)[C@H](CCCN=C(N)N)NC(=O)CNC)C(=O)N[C@@H](Cc1c[nH]cn1)C(=O)N1CCC[C@H]1C(=O)N[C@@H](Cc1ccccc1)C(=O)O` (H-[Sar]RAYIHPF-OH), the Activity in assay [2] was found to be 38%.

On to `CC[C@H](C)[C@H](NC(=O)[C@@H]1CCCN1C(=O)[C@H](Cc1c[nH]cn1)NC(=O)[C@H]([C@@H](C)CC)N(C)C(=O)[C@H](Cc1ccc(O)cc1)NC(=O)[C@@H](NC(=O)[C@H](CCCN=C(N)N)NC(=O)CNC)C(C)C)C(=O)O`, for which, in assay [1], the pA2 is listed as 7.64. Further, in assay [2], the Activity came out at 0%.

`CC[C@H](C)[C@H](NC(=O)[C@H](Cc1ccc(O)cc1)NC(=O)[C@@H](NC(=O)[C@H](CCCN=C(N)N)NC(=O)CNC)C(C)C)C(=O)N[C@@H](Cc1c[nH]cn1)C(=O)N1CCC[C@H]1C(=O)NC(C)(C)C(=O)O`: the pA2 in assay [1] is on record as 8.7.

In assay [1], `CC[C@H](C)[C@H](NC(=O)[C@@H]1CCCN1C(=O)[C@H](Cc1c[nH]cn1)NC(=O)[C@](C)(Cc1ccc(O)cc1)NC(=O)[C@H](Cc1ccc(O)cc1)NC(=O)[C@@H](NC(=O)[C@H](CCCN=C(N)N)NC(=O)CNC)C(C)C)C(=O)O` registered a pA2 of 8.25. The compound further showed an Activity in assay [2] of 0%. This compound also came in with an ID50 (ng min-1 rat-1) in assay [3] of 100.

The compound `CNCC(=O)N[C@@H](CCCN=C(N)N)C(=O)N[C@H](C(=O)N[C@@H](Cc1ccc(O)cc1)C(=O)N1CSC(C)(C)[C@@H]1C(=O)N[C@@H](Cc1c[nH]cn1)C(=O)N1CCC[C@H]1C(=O)N[C@H](Cc1ccccc1)C(=O)O)C(C)C` gave an Activity in assay [2] of 0%. The compound also showed an ID50 (ng min-1 rat-1) in assay [3] of 1000.

Take `CNCC(=O)N[C@@H](CCCN=C(N)N)C(=O)N[C@H](C(=O)N[C@@H](Cc1ccc(O)cc1)C(=O)NC1(C(=O)N[C@@H](Cc2c[nH]cn2)C(=O)N2CCC[C@H]2C(=O)N[C@@H](Cc2ccccc2)C(=O)O)CCCC1)C(C)C` (H-[Sar]RVY[Ac5c]HPF-OH): in assay [2], the Activity was 70%.

Take `CC[C@H](C)[C@H](NC(=O)[C@@H]1CCCN1C(=O)[C@H](Cc1c[nH]cn1)NC(=O)[C@@H](NC(=O)[C@H](Cc1ccc(O)cc1)NC(=O)[C@@H]1CCCN1C(=O)[C@H](CCCN=C(N)N)NC(=O)CNC)[C@@H](C)CC)C(=O)O` (H-[Sar]RPYIHPI-OH): in assay [1], the pA2 is 7.17. The compound also had an Activity in assay [2] of 1.5%.

Consider `CC[C@H](C)[C@H](NC(=O)[C@@H]1CCCN1C(=O)[C@H](Cc1c[nH]cn1)NC(=O)[C@@H](NC(=O)[C@H](Cc1ccc(O)cc1)NC(=O)[C@@H](NC(=O)[C@H](CCCN=C(N)N)NC(=O)CNC)C(C)C)C(C)(C)SC)C(=O)O` (H-[Sar]RVY[Pen](Me)HPI-OH), for which, in assay [1], the pA2 stood at 9.

On to `CC[C@H](C)[C@H](NC(=O)[C@@H]1CCCN1C(=O)[C@H](Cc1c[nH]cn1)NC(=O)[C@H](C)NC(=O)[C@H](Cc1ccc(O)cc1)NC(=O)[C@@H](NC(=O)[C@H](CCCN=C(N)N)NC(=O)CNC)C(C)C)C(=O)O` (H-[Sar]RVYAHPI-OH), for which, in assay [1], the pA2 amounted to 7.5. Further, in assay [2], the Activity was 0%. In assay [3], this compound registered an ID50 (ng min-1 rat-1) of 50.

The compound `CC[C@H](C)[C@H](NC(=O)[C@@H]1CCCN1C(=O)[C@H](Cc1c[nH]cn1)NC(=O)[C@H](Cc1ccc(O)cc1)NC(=O)[C@H](Cc1ccc(O)cc1)NC(=O)[C@@H](NC(=O)[C@H](CCCN=C(N)N)NC(=O)CNC)C(C)C)C(=O)O` registered a pA2 in assay [1] of 9.6.

As for `CC[C@H](C)[C@H](NC(=O)[C@@H]1CCCN1C(=O)[C@H](Cc1c[nH]cn1)NC(=O)[C@@H](NC(=O)[C@H](Cc1ccc(O)cc1)NC(=O)[C@@H](NC(=O)[C@H](CCCN=C(N)N)NC(=O)CNC)C(C)C)[C@@H](C)CC)C(=O)O`, the Activity in assay [2] was found to be 0%. The same compound returned an ID50 (ng min-1 rat-1) in assay [3] of 10.

With `CC[C@H](C)[C@H](NC(=O)C(C)(C)NC(=O)[C@H](Cc1c[nH]cn1)NC(=O)[C@@H](NC(=O)[C@H](Cc1ccc(O)cc1)NC(=O)[C@@H](NC(=O)[C@H](CCCN=C(N)N)NC(=O)CNC)C(C)C)[C@@H](C)CC)C(=O)O` (H-[Sar]RVYIH[Aib]I-OH), in assay [1], the pA2 was 8. This compound returned an Activity in assay [2] of 0%. The compound also came in with an ID50 (ng min-1 rat-1) in assay [3] of 60.

The compound `CNCC(=O)N[C@@H](CCCN=C(N)N)C(=O)N[C@H](C(=O)N[C@@H](Cc1ccc(O)cc1)C(=O)N1CSC(C)(C)[C@H]1C(=O)N[C@@H](Cc1c[nH]cn1)C(=O)N1CCC[C@H]1C(=O)N[C@H](Cc1ccccc1)C(=O)O)C(C)C` displayed a pA2 in assay [1] of 7.5.

For the compound `CC[C@H](C)[C@H](NC(=O)[C@H](Cc1ccc(O)cc1)NC(=O)[C@H](C)N(C)C(=O)[C@H](CCCN=C(N)N)NC(=O)CNC)C(=O)N[C@@H](Cc1c[nH]cn1)C(=O)N1CCC[C@H]1C(=O)N[C@@H](Cc1ccccc1)C(=O)O`, in assay [2], the Activity was determined as 120%.

Take `CC[C@H](C)[C@H](NC(=O)[C@H]1C[S+]([O-])CN1C(=O)[C@H](Cc1c[nH]cn1)NC(=O)[C@@H](NC(=O)[C@H](Cc1ccc(O)cc1)NC(=O)[C@@H](NC(=O)[C@H](CCCN=C(N)N)NC(=O)CNC)C(C)C)[C@@H](C)CC)C(=O)O` (some centres undefined) (H-[Sar]RVYIH[X2]I-OH): the pA2 in assay [1] amounted to 6.7.

On to `CC[C@H](C)[C@H](NC(=O)[C@@H]1CCCN1C(=O)[C@H](Cc1c[nH]cn1)NC(=O)[C@H]1N(C(=O)[C@H](Cc2ccc(O)cc2)NC(=O)[C@@H](NC(=O)[C@H](CCCN=C(N)N)NC(=O)CNC)C(C)C)CSC1(C)C)C(=O)O`, for which the pA2 in assay [1] is on record as 9.

Compound `CC[C@@H](C)[C@@H](NC(=O)[C@H](Cc1ccc(O)cc1)NC(=O)[C@@H](NC(=O)[C@H](CCCN=C(N)N)NC(=O)CNC)C(C)C)C(=O)N[C@@H](Cc1c[nH]cn1)C(=O)N1CCC[C@H]1C(=O)NC(C)(C)C(=O)O` gave an Activity in assay [2] of 0%.

On to `CC[C@H](C)[C@H](NC(=O)[C@H]1CSCN1C(=O)[C@H](Cc1c[nH]cn1)NC(=O)[C@@H](NC(=O)[C@H](Cc1ccc(O)cc1)NC(=O)[C@@H](NC(=O)[C@H](CCCN=C(N)N)NC(=O)CNC)C(C)C)[C@@H](C)CC)C(=O)O`, for which, in assay [2], the Activity came to 0%.

For `CC[C@H](C)[C@@H](C(=O)N[C@@H](Cc1c[nH]cn1)C(=O)N1CCC[C@H]1C(=O)N[C@@H](Cc1ccccc1)C(=O)O)N(C)C(=O)[C@H](Cc1ccc(O)cc1)NC(=O)[C@@H](NC(=O)[C@H](CCCN=C(N)N)NC(=O)CNC)C(C)C`, the Activity in assay [2] was determined as 20%.

`CC[C@H](C)[C@H](NC(=O)[C@@H]1CSCN1C(=O)[C@H](Cc1c[nH]cn1)NC(=O)[C@@H](NC(=O)[C@H](Cc1ccc(O)cc1)NC(=O)[C@@H](NC(=O)[C@H](CCCN=C(N)N)NC(=O)CNC)C(C)C)[C@@H](C)CC)C(=O)O` had a pA2 in assay [1] of 9.7.

For the compound `CC[C@H](C)[C@H](NC(=O)[C@@H]1N(C(=O)[C@H](Cc2c[nH]cn2)NC(=O)[C@@H](NC(=O)[C@H](Cc2ccc(O)cc2)NC(=O)[C@@H](NC(=O)[C@H](CCCN=C(N)N)NC(=O)CNC)C(C)C)[C@@H](C)CC)CSC1(C)C)C(=O)O`, the Activity in assay [2] was determined as 4%. Also, the ID50 (ng min-1 rat-1) in assay [3] stood at 250.

Consider `CC[C@H](C)[C@H](NC(=O)[C@@H]1CCCN1C(=O)[C@H](Cc1c[nH]cn1)NC(=O)[C@@H]1N(C(=O)[C@H](Cc2ccc(O)cc2)NC(=O)[C@@H](NC(=O)[C@H](CCCN=C(N)N)NC(=O)CNC)C(C)C)CSC1(C)C)C(=O)O`, for which the Activity in assay [2] amounted to 0%. In assay [3], this compound yielded an ID50 (ng min-1 rat-1) of 25.

`CC[C@H](C)[C@H](NC(=O)[C@H]1N(C(=O)[C@H](Cc2c[nH]cn2)NC(=O)[C@@H](NC(=O)[C@H](Cc2ccc(O)cc2)NC(=O)[C@@H](NC(=O)[C@H](CCCN=C(N)N)NC(=O)CNC)C(C)C)[C@@H](C)CC)CSC1(C)C)C(=O)O` showed a pA2 in assay [1] of 7.5.

In assay [1], `CNCC(=O)N[C@@H](CCCN=C(N)N)C(=O)N(C)[C@@H](C)C(=O)N[C@@H](Cc1ccc(O)cc1)C(=O)N1CSC(C)(C)[C@H]1C(=O)N[C@@H](Cc1c[nH]cn1)C(=O)N1CCC[C@H]1C(=O)NC(C)(C)C(=O)O` (H-[Sar]R[NMeA]Y[Thz(5,5-Me2)]HP[Aib]-OH) returned a pA2 of under 6.
